Compound activity from PubChem.
Rows were chosen to be rich in hits. Some 2.4% of all compounds tested hit in one or more screens of this group.
LGR2 inh: Drosophila LGR2 receptor signaling inhibition; actives 0.35% (n = 380,000); HEK293 LGR2, CRE-luciferase, bursicon-stimulated, 4 h; inhibition, % at 9.99 µM;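 active means drop in luminescence signal, shown as inhibition above about 50% in the replicate tests, limit read from the data, passing the limit was not always enough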;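 further: agonist challenge used bursicon conditioned medium at about half maximal strength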
Ecoli rRNA inh: inhibitors of bacterial rRNA selective over humanized ribosomes. E. coli WT GFP vs humanized-ribosome RFP mutants, fluorescence, 24 h; stronger effect = lower value; DMSO median 0, no signal -100. GFP signal change (wild-type ribosome), % (test concentration not listed). actives 1.6% (n = 350,000). AID 720706;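 active means significant combined selectivity score with lowered wild-type GFP, culture density cut under 30%, mutant RFP and density less affected; inactive means any of these conditions unmet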
EWS-Fli block: blocks EWS/Fli oncoprotein-driven transcription; A673 NR0B1-luciferase reporter, viability-normalised; inhibition, % at 12.6 µM; actives 0.67% (n = 350,000); AID 651661;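 active means mean inhibition of at least 50% after viability correction, with every replicate also passing that limit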;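 further: firefly luciferase signal divided by Alamar Blue viability fluorescence both relative to DMSO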
E-selectin induc: E-selectin induction on HUVECs; P16581; HUVEC E-selectin immunofluorescence imaging; normalized: neutral wells 0, TNF-alpha wells 100; activation, % at 7.58 µM; actives 0.37% (n = 260,000); AID 686992;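 active means mean E-selectin-positive cell signal at least 10% of the positive control, reached in at least 60% of replicates, without over 20% cell loss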
Target sequence (P16581 whole entry, looked up): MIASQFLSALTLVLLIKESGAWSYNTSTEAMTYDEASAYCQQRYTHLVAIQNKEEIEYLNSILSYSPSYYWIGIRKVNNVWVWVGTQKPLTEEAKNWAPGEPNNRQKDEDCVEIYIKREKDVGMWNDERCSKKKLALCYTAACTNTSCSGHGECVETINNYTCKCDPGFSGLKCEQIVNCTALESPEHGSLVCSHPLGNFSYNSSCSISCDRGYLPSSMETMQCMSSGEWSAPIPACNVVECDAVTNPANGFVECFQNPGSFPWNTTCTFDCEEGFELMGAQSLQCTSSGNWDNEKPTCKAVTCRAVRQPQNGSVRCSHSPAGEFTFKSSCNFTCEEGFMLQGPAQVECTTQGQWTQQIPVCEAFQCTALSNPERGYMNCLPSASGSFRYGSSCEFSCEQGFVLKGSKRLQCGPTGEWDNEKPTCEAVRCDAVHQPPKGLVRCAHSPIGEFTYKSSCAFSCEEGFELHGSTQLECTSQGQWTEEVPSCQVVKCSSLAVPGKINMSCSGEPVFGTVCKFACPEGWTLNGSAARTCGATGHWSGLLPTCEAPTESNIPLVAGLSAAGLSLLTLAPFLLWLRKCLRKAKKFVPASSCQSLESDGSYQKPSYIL
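Assay system: HUVEC primary endothelial cells. Input: 3,000 HUVEC seeded per well. Doses: one compound dose added by pin transfer. Read-out basis: % PE-positive cells. Benchmarks: TNF-alpha high, DMSO low. Detection: immunofluorescence imaging. Buffer or medium: EGM-2, gelatin.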
Each line names hits and unclear results; the compound was inactive in the other large screens.

O=C1C=C(Nc2ccc(Cl)cc2Cl)CC(c2ccco2)C1 (stereo unspecified)	Ecoli rRNA inh -22, EWS-Fli block inconclusive
O=C(c1ccc(S(=O)(=O)N2CCOCC2)cc1)N1CCc2ccccc2C1	none (no result: Ecoli rRNA inh, EWS-Fli block, E-selectin induc)
COc1ccc(NC(=O)N(C)C[C@H]2Oc3ccc(NC(=O)Nc4ccc5c(c4)OCO5)cc3CC(=O)N([C@@H](C)CO)C[C@@H]2C)cc1	none
CS(=O)(=O)N1C[C@@H]2C(c3ccc(Br)cc3)[C@H](C1)N2Cc1ccc(F)cc1 (stereo partly specified)	none (no result: LGR2 inh, EWS-Fli block, E-selectin induc)
CCOC(=O)c1c(C)[nH]c(C(=O)Nc2ccc(NC(C)=O)cc2)c1C	Ecoli rRNA inh -27
COc1ccc(CCN(C)CCc2ccc(OC)c(OC)c2)cc1OC	none (no result: Ecoli rRNA inh)
CCc1cc2ccc(OC)cc2nc1SCC(=O)NNC(=O)c1ccco1	none (no result: E-selectin induc)
C[C@@H]1CN([C@H](C)CO)C(=O)c2cc(NC(=O)c3ccncc3)ccc2O[C@@H](C)CCCCO[C@H]1CN(C)Cc1ccc(Cl)c(Cl)c1	none
Cc1cccc(-c2ncc(CN3CCN(C4CCCC4)C(CCO)C3)cn2)c1 (stereo unspecified)	none (no result: E-selectin induc)
Cc1nn(-c2ccc3ccccc3c2)c(=O)c2ccccc12	none (no result: E-selectin induc)
C[C@H]1CN([C@@H](C)CO)C(=O)c2cc(NC(=O)CCCN(C)C)ccc2O[C@H]1CN(C)S(=O)(=O)c1ccc(Cl)cc1	none
COc1ccc(N2CCN(CC(=O)Nc3ccccc3C(=O)NC(C)c3ccccc3)CC2)cc1 (stereo unspecified)	none
C=CC[C@@]1(C(=O)N2CCCCC2)N=C(c2ccc(OCCCO)cc2)O[C@@H]1c1ccccc1	none (no result: LGR2 inh, Ecoli rRNA inh, E-selectin induc)
CC(C(=O)Nc1cc(Cl)cc(Cl)c1)N1CCCC1 (stereo unspecified)	none
COc1cc(/C=N/Nc2cccc3cccnc23)cc(OC)c1O	Ecoli rRNA inh -26
CCOC(=O)N1CCN(CC(=O)Nc2c(C(=O)OC)[nH]c3cccc(Cl)c23)CC1	Ecoli rRNA inh -15 (no result: E-selectin induc)
C[C@@H]1CCCCO[C@H](CN(C)Cc2ccc3c(c2)OCO3)[C@@H](C)CN([C@@H](C)CO)C(=O)c2cc(NC(=O)Nc3ccc(C(F)(F)F)cc3)ccc2O1	EWS-Fli block 69.4 (no result: LGR2 inh, Ecoli rRNA inh, E-selectin induc)
O=C(N/N=C/C1CC=CCC1)c1ccc(Cl)cc1O (stereo unspecified)	Ecoli rRNA inh -29 (no result: E-selectin induc)
COc1ccc(C(=O)N(CCc2ccccc2)Cc2ccccc2)c(OC)n1	E-selectin induc 30.2
COc1ccc(N2CCN(CC(=O)Nc3ccccc3C(=O)NCc3ccccc3)CC2)cc1	Ecoli rRNA inh -28.9 (no result: E-selectin induc)
CN1CCN(C(=O)C[C@@H]2CC[C@H]3[C@@H](COC[C@@H](O)CN3C(=O)Nc3ccc(Cl)cc3)O2)CC1	none
Cc1c(C)c2ccc(OCC(=O)Nc3ccccn3)c(C)c2oc1=O	LGR2 inh 100.1 (no result: EWS-Fli block, E-selectin induc)
CN1c2ccc(-c3ccc(F)cc3)cc2[C@@H]2[C@@H](CCN2C(=O)CC2CC2)[C@H]1CO	none (no result: LGR2 inh, EWS-Fli block, E-selectin induc)
O=C(Nc1ccc(Cl)cc1)N1C[C@@H]2[C@H](c3ccccc31)[C@H](CO)N2C(=O)c1ccccn1	Ecoli rRNA inh -53
COc1ccc(CNc2ccc([N+](=O)[O-])cc2C)cc1	Ecoli rRNA inh -24 (no result: E-selectin induc)
O=C(NCc1ccco1)c1ccc(Cl)c(S(=O)(=O)Nc2ccccc2)c1	none (no result: E-selectin induc)
C[C@H]1CN([C@@H](C)CO)C(=O)Cc2cc(NC(=O)CCCCCC(=O)Nc3ccccc3N)ccc2O[C@H]1CN(C)CC1CCCCC1	EWS-Fli block 60
COc1cccc(C(=O)NC(=S)N2CCN(c3ccc(C(F)(F)F)cc3[N+](=O)[O-])CC2)c1	EWS-Fli block 64 (no result: E-selectin induc)
COc1ccc(S(=O)(=O)N(C)C[C@@H]2Oc3ccc(N(C)C)cc3CC(=O)N([C@H](C)CO)C[C@H]2C)cc1	none
Cc1onc(-c2c(Cl)cccc2Cl)c1C(=O)NN1CCCCCC1	Ecoli rRNA inh -13
COc1ccc2c3c([nH]c2c1)[C@@H](CO)N(Cc1ccncc1)CC31CCN(Cc2ccc(-c3ccccn3)cc2)CC1	none
O=C(Nc1ccc(Cl)c(Cl)c1)N[C@@H]1CC[C@H](CCn2cc(C3CCCCC3)nn2)O[C@H]1CO	Ecoli rRNA inh -46
CNNC(=S)Nc1cccc(C(F)(F)F)c1	none (no result: LGR2 inh, Ecoli rRNA inh)
COc1ccc(N2CCN(C(=O)Nc3ccccc3Cl)CC2)cc1	Ecoli rRNA inh -22.9 (no result: E-selectin induc)
COc1c(-c2ccc(O)cc2)oc2cc(O)cc(O)c2c1=O	Ecoli rRNA inh -20 (no result: E-selectin induc)
O=C(c1cccnc1)n1nc(NCc2ccccc2)nc1NCc1ccccc1	Ecoli rRNA inh -35.2
CC(SCc1ccccc1)C(=O)Nc1ccccc1-c1ccccc1 (stereo unspecified)	EWS-Fli block 74.7 (no result: E-selectin induc)
C[C@@H]1CCCCO[C@@H](CN(C)C(=O)Nc2ccc3c(c2)OCO3)[C@H](C)CN([C@H](C)CO)C(=O)c2cc(NC(=O)c3ccccc3)ccc2O1	none
CSc1nc2ccc(NS(=O)(=O)c3ccc(Br)s3)cc2s1	Ecoli rRNA inh -44
O=C(/C=C/Nc1ccc(Br)cc1F)c1ccccc1	EWS-Fli block 74 (no result: LGR2 inh)
CC(=O)N1CC23C=CC(CC2CC12CCCCCC2)O3 (stereo unspecified)	E-selectin induc 35
COc1cc(OC)cc(C(=O)c2c(C)c(C#N)c3ccccn23)c1	EWS-Fli block 58 (no result: E-selectin induc)
C[C@@H]1CN([C@H](C)CO)S(=O)(=O)c2ccc(C#CCN(C)C)cc2O[C@@H]1CN(C)S(C)(=O)=O	none
O=C(Nc1ccc2c(c1)OCCO2)c1ccc(S(=O)(=O)N2CCCCC2)cc1	Ecoli rRNA inh -32.1 (no result: EWS-Fli block)
c1ccc(-c2[nH]ncc2CN2CCN(Cc3ccc4c(c3)OCO4)CC2)cc1	Ecoli rRNA inh -47
Cc1ccc2[nH]c(C)c(CCNC(=O)c3c(N)no[n+]3[O-])c2c1	Ecoli rRNA inh -35
CN(Cc1ccco1)C(=O)c1c[nH]c2ccc(S(=O)(=O)Nc3ccc4c(c3)OCCO4)cc2c1=O	none (no result: E-selectin induc)
CO[C@H]1CN(C)C(=O)c2ccc(NC(=O)Nc3ccccc3)cc2OC[C@H](C)N(C(=O)Nc2c(C)noc2C)C[C@@H]1C	none
C[C@@H]1CCCCO[C@@H](CN(C)Cc2ccc3c(c2)OCO3)[C@@H](C)CN([C@H](C)CO)C(=O)c2cc(NC(=O)Nc3ccc(C(F)(F)F)cc3)ccc2O1	none
COc1ccc2c3c(n(C)c2c1)[C@@H](CO)N(C(=O)CC1CC1)CC31CN(C(=O)CC2CC2)C1	none
O=C1NC(=O)C2(COC(c3cccc([N+](=O)[O-])c3)OC2)S1 (stereo unspecified)	E-selectin induc 533
COc1cc(/C=N/Nc2ccccc2)ccc1O	none (no result: E-selectin induc)
COc1ccc(NC(=S)N(Cc2ccc(Cl)cc2)Cc2ccc(C(=O)O)cc2)cc1Cl	Ecoli rRNA inh -32
O=C(C[C@@H]1C[C@@H]2c3cc(NC(=O)CC4CC4)ccc3O[C@@H]2[C@H](CO)O1)NCCc1ccccc1	none
N#C[C@H]1[C@H](c2ccc(C#CC3CCCC3)cc2)[C@@H](CO)N1C(=O)Cc1ccccn1	none
CCNC(=O)C[C@H]1CC[C@H](NC(=O)C2CC2)[C@@H](CO)O1	none
COC(=O)c1c(CC[C@@H](CO)NC(=O)N[C@@H](Cc2ccccc2)Cn2cc(-c3ccccc3)nn2)oc(C(=O)N2CCOCC2)c1C(=O)OC	none (no result: LGR2 inh, Ecoli rRNA inh, E-selectin induc)
